Activity calls are given as the source filed them. No cut-off for these calls is given here.
Legend:
Mus musculus [1] = organism: Mus musculus; assay: Analgesic activity in mouse by Eddy hot-plate method; format: functional
Rhesus monkey [2] = assay: Psychotomimetic activity in morphine-dependent nonwithdrawn rhesus monkey assessed as antagonist activity by measuring precipitation of withdrawal symptoms at 2 to 4 mg/kg; format: organism-based, Macaca mulatta; set-up: dose 2-4 mg/kg; conditions: in vivo
Mus musculus [3] = assay: Analgesic activity in sc dosed mouse by Eddy hot-plate method; format: functional
Rhesus monkey [4] = assay: Toxicity in rhesus monkey assessed as physical drug dependence liability at 2 to 4 mg/kg by single dose suppression analysis; format: organism-based, Macaca mulatta; set-up: dose 2-4 mg/kg; conditions: in vivo
In short: (§1)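 Rhesus monkeys addicted to morphine; single-dose suppression study scoring whether the test dose supports morphine dependence, i.e. suppresses withdrawal signs. Dose range 2-4 or 2-8 mg/kg, as given in each line.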

Rhesus monkey [5] = assay: Psychotomimetic activity in morphine-dependent nonwithdrawn rhesus monkey assessed as antagonist activity by measuring precipitation of withdrawal symptoms at 2 to 8 mg/kg; format: organism-based, Macaca mulatta; set-up: dose 2-8 mg/kg; conditions: in vivo
Rhesus monkey [6] = assay: Toxicity in rhesus monkey assessed as physical drug dependence liability at 2 to 8 mg/kg by single dose suppression analysis; format: organism-based, Macaca mulatta; set-up: dose 2-8 mg/kg; conditions: in vivo; in short: as §1

Structure (SMILES)	ED50 (Mus musculus [1])	other results
CN1CCC2CC(C1)c1ccccc12 (configuration not stated)	4.2 mg/kg	Activity (Rhesus monkey [2]): Non-toxic; ED50 (Mus musculus [3]): 8.2 mg/kg; Activity (Rhesus monkey [4]): Non-toxic
CN1CCC2CC1Cc1ccccc12 (configuration not stated)	11.2 mg/kg	
CN1CC[C@]23c4c5ccc(O)c4O[C@H]2[C@@H](O)C=C[C@H]3[C@H]1C5 [MORPHINE]	1.2 mg/kg	
CC(C)=CCN1CCC2CC(C1)c1ccccc12 (configuration not stated)	inactive	
CC1CCN(C)CCc2ccc(O)cc21 (configuration not stated)	12.5 mg/kg	
C=CCN1CCC2CC(C1)c1ccccc12 (configuration not stated)	19.4 mg/kg	
CCCN1CCC2CC(C1)c1ccccc12 (configuration not stated)	16.2 mg/kg	
COc1ccc2c3c1O[C@H]1[C@@H](O)C=C[C@H]4[C@@H](C2)N(C)CC[C@@]341 [CODEINE]	7.5 mg/kg	
CN1CC[C@@H]2CC1Cc1ccc(O)cc12	4.5 mg/kg	
c1ccc2c(c1)C1CCNCC2C1 (configuration not stated)	4.9 mg/kg	Activity (Rhesus monkey [5]): Non-toxic; Activity (Rhesus monkey [6]): Non-toxic; ED50 (Mus musculus [3]): 6.1 mg/kg
c1ccc(CCN2CCC3CC(C2)c2ccccc23)cc1 (configuration not stated)	8.8 mg/kg	

Source: ChEMBL document CHEMBL3244196, “Synthesis and analgetic activity of 1,2,3,4,5,6-hexahydro-1,6-methano-3-benzozocines” (J Med Chem, 1978)
